Assay results from ChEMBL document CHEMBL3774382, “Design and synthesis of small molecule-sulfotyrosine mimetics that inhibit HIV-1 entry” (Bioorg Med Chem, 2016).

Key:
[1] = system: Human immunodeficiency virus 1; assay: Antiviral activity against HIV1 CXCR4-tropic strain HxB2 infected in human 293T cells after 48 hrs by neutralization assay; format: functional, organism-based; conditions: Human immunodeficiency virus 1, HxB2, HEK-293T
Summary of the method: (§1)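 Env-pseudotyped virus made by transfecting 293T cells with SG3denv plus an HIV-1 env plasmid. Medium changed at 24 h, supernatant harvested at 48 h, 0.45 μm filtered, stored at −80 °C. Two-fold serial inhibitor dilutions mixed with virus, then TZM-bl cells added. Incubated at 37 °C, 5% CO₂, fresh medium at 24 h. Luciferase read after lysis at 48 h post-infection. Single round. Tested up to 400 μM.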

[2] = system: Human immunodeficiency virus 1; assay: Antiviral activity against HIV1 JRCSF infected in human 293T cells after 48 hrs by neutralization assay; format: functional, cell-based; conditions: Human immunodeficiency virus 1, JRCSF ISOLATE, HEK-293T; summary of the method: as §1
[3] = system: Human immunodeficiency virus 1; assay: Antiviral activity against HIV1 CCR5-tropic strain YU2 infected in human 293T cells after 48 hrs by neutralization assay; format: functional, cell-based; conditions: Human immunodeficiency virus 1, isolate YU2, HEK-293T; summary of the method: as §1
[4] = system: Human immunodeficiency virus 1; assay: Antiviral activity against HIV1 dual CXCR4/CCR5-tropic strain 89.6 infected in human 293T cells after 48 hrs by neutralization assay; format: functional, organism-based; conditions: Human immunodeficiency virus 1, 89.6, HEK-293T; summary of the method: as §1
[5] = system: Human immunodeficiency virus 1; assay: Antiviral activity against HIV1 NL4-3 infected in human 293T cells after 48 hrs by neutralization assay; format: functional, organism-based; conditions: Human immunodeficiency virus 1, NL4-3, HEK-293T; summary of the method: as §1
293T [6] = assay: Inhibition of envelope gp120 in CCR5-tropic HIV1 YU2 infected in human 293T cells assessed as dose reduction index ratio at 1: 10 at 1:10 inhibitor to CCR5 Nt sulfated peptide (2 to 18) by single round neutralization assay; format: cell-based; conditions: Human immunodeficiency virus type 1 (isolate YU2)
Summary of the method: (§2)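 Single-round YU2 pseudovirus neutralization in TZM-bl cells with luciferase read-out. Virus treated with inhibitor alone, with sulfated CCR5 N-terminal peptide 2–18 alone, or with a constant-ratio mixture, two-fold serial dilutions starting near 30× the single-agent IC₅₀. The ratio approximates the ratio of single-agent IC₅₀s. Analysed by the Chou–Talalay method. DRI is IC₅₀ alone divided by IC₅₀ in combination. CI below 1, equal to 1 and above 1 mean synergy, additivity and antagonism.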

[7] = Therapeutic index, ratio of LC50 for human TZM-bl cells to IC50 for HIV1; format: cell-based; conditions: read-out: TI
[8] = Binding affinity to HIV immobilized envelop gp120 at 80 to 350 uM by surface plasmon resonance analysis; set-up: species or system Human immunodeficiency virus
[9] = Cytotoxicity against human TZM-bl cells; format: cell-based; conditions: read-out: LC50 (the source's name)
[10] = Cytotoxicity against human TZM-bl cells at 200 to 500 uM; format: cell-based
293T [11] = assay: Inhibition of envelope gp120 in CCR5-tropic HIV1 YU2 infected in human 293T cells assessed as combination index at 1: 10 at 1:10 inhibitor to CCR5 Nt sulfated peptide (2 to 18) by single round neutralization assay; format: cell-based; conditions: Human immunodeficiency virus type 1 (isolate YU2); summary of the method: as §2
[12] = system: Human immunodeficiency virus 1; assay: Antiviral activity against HIV1 CCR5-tropic strain YU2 infected in human 293T cells at 500 uM after 48 hrs by neutralization assay; format: functional, cell-based, isolate YU2
[13] = Cytotoxicity against human TZM-bl cells at 500 uM; format: cell-based
[14] = system: Human immunodeficiency virus 1; assay: Antiviral activity against HIV1 CCR5-tropic strain YU2 infected in human 293T cells at 400 uM after 48 hrs by neutralization assay; format: functional, cell-based, isolate YU2; summary of the method: as §1
[15] = system: Human immunodeficiency virus 1; assay: Antiviral activity against HIV1 JRCSF infected in human 293T cells after at 400 uM 48 hrs by neutralization assay; format: functional, cell-based, JRCSF ISOLATE; summary of the method: as §1
[16] = system: Human immunodeficiency virus 1; assay: Antiviral activity against HIV1 dual CXCR4/CCR5-tropic strain 89.6 infected in human 293T cells at 400 uM after 48 hrs by neutralization assay; format: functional, organism-based; summary of the method: as §1

Row | SMILES | IC50 [1] [µM] | IC50 [2] [µM] | IC50 [3] [µM] | IC50 [4] [µM] | IC50 [5] [µM] | other results
1 | COc1ccc(OC)c(-c2csc(N3N=C(C)/C(=N\Nc4ccc(S(=O)(=O)O)cc4)C3=O)n2)c1 | – | – | 189 | – | – | –
2 | COc1ccc(-c2csc(N3N=C(c4ccccc4)/C(=N/Nc4ccc5c(S(=O)(=O)O)cc(S(=O)(=O)O)cc5c4)C3=O)n2)cc1 | 7.5 | 10.2 | 24.7 | 3.2 | 5.8 | Ratio (293T [6]): 1.3; selectivity ratio [7]: 10; Kd [8]: 80 µM; CC50 [9]: 200 µM; Activity [10]: Toxic; CI (293T [11]): 2.3
3 | CC1=NN(c2nc(-c3ccc(S(=O)(=O)O)cc3)cs2)C(=O)/C1=N/Nc1ccc(S(=O)(=O)O)cc1 | – | – | – | – | – | IC50 [12]: Not Active
4 | CN(C)c1ccc(-c2csc(N3N=C(c4ccccc4)/C(=N/Nc4ccc5c(S(=O)(=O)O)cc(S(=O)(=O)O)cc5c4)C3=O)n2)cc1 | 1.1 | 8 | 23.8 | 3.8 | 2.9 | Ratio (293T [6]): 1.2; selectivity ratio [7]: 13; CC50 [9]: 330 µM; CI (293T [11]): 2.5
5 | O=C1/C(=N\Nc2ccc3c(S(=O)(=O)O)cc(S(=O)(=O)O)cc3c2)C(c2ccccc2)=NN1c1nc(-c2nccs2)cs1 | 12 | 19.5 | 30.9 | 6.7 | 10.2 | –
6 | COc1ccc(-c2csc(N3N=C(C)/C(=N\Nc4ccc(CS(=O)(=O)O)cc4)C3=O)n2)cc1 | – | – | – | – | – | IC50 [12]: Not Active
7 | O=C1/C(=N\Nc2ccc3c(S(=O)(=O)O)cc(S(=O)(=O)O)cc3c2)C(c2ccccc2)=NN1c1nc(C(F)(F)F)cs1 | 6.8 | 5.8 | 27.9 | 2.4 | 6.3 | selectivity ratio [7]: 13; CC50 [9]: 370 µM; Activity [10]: Toxic
8 | CC1=NN(c2nc(-c3ccc(C(F)(F)F)cc3)cs2)C(=O)/C1=N/Nc1ccc(S(=O)(=O)O)cc1 | – | – | 139 | – | – | –
9 | CC1=NN(c2nc(-c3ccccc3)cs2)C(=O)/C1=N\Nc1cc(S(=O)(=O)O)cc2cc(S(=O)(=O)O)cc(S(=O)(=O)O)c12 | 36.8 | 47.6 | – | – | – | selectivity ratio [7]: < 10; CC50 [9]: 200 µM; Activity [10]: Toxic; IC50 [14]: Not Active
10 | O=C1/C(=N\Nc2ccc3c(S(=O)(=O)O)cc(S(=O)(=O)O)cc3c2)C(c2ccccc2)=NN1c1nc(-c2ccc3c(c2)OCCO3)cs1 | 5.2 | 14.9 | 22.3 | 8.9 | 7.7 | Ratio (293T [6]): 1.2; selectivity ratio [7]: < 10; CC50 [9]: 70 µM; CI (293T [11]): 1.9
11 | COCC1=NN(c2nc(-c3ccc(OC)cc3)cs2)C(=O)/C1=N\Nc1ccc2c(S(=O)(=O)O)cc(S(=O)(=O)O)cc2c1 | 10.1 | 36.2 | 74.9 | 22.3 | 15.6 | –
12 | O=C1/C(=N\Nc2ccc(S(=O)(=O)O)cc2)C(c2ccccc2)=NN1c1nc(-c2ccccc2)cs1 | – | – | – | – | – | Activity [13]: Non-toxic
13 | O=C1/C(=N\Nc2ccc3c(S(=O)(=O)O)cc(S(=O)(=O)O)cc3c2)C(c2ccccc2)=NN1c1nc(-c2ccccc2)cs1 | 3.6 | 30.7 | 43.7 | 8.4 | 7.1 | Kd [8]: 350 µM
14 | O=C1/C(=N\Nc2ccc3c(S(=O)(=O)O)cc(S(=O)(=O)O)cc3c2)C(c2ccccc2)=NN1c1nc(-c2ccc(OC(F)(F)F)cc2)cs1 | 14.2 | 29.8 | 52.8 | 14.8 | 10.7 | –

More lines, main results first:

Row | IC50 [1] [µM] | IC50 [2] [µM] | IC50 [3] [µM] | IC50 [4] [µM] | IC50 [5] [µM] | SMILES | other results
15 | 22.5 | 27 | 47.6 | – | – | COc1ccc(-c2csc(N3N=C(C)/C(=N/Nc4cc(S(=O)(=O)O)cc5cc(S(=O)(=O)O)cc(S(=O)(=O)O)c45)C3=O)n2)cc1 | –
16 | 51.1 | 64.8 | 137 | 101 | 33.1 | CC1=NN(c2nc(-c3ccccc3)cs2)C(=O)/C1=N\Nc1ccc2c(S(=O)(=O)O)cc(S(=O)(=O)O)cc2c1 | –
17 | – | – | 400 | – | – | CC1=NN(c2nc(-c3ccc(OC(F)(F)F)cc3)cs2)C(=O)/C1=N/Nc1ccc(S(=O)(=O)O)cc1 | –
18 | 9.4 | 24.1 | 62.4 | 14.6 | 11.2 | COc1ccc(-c2csc(N3N=C(COc4ccccc4)/C(=N/Nc4ccc5c(S(=O)(=O)O)cc(S(=O)(=O)O)cc5c4)C3=O)n2)cc1 | –
19 | 18.7 | 32.3 | 80.8 | – | – | COc1ccc(-c2csc(N3N=C(c4ccccc4)/C(=N/Nc4cc(S(=O)(=O)O)cc5cc(S(=O)(=O)O)cc(S(=O)(=O)O)c45)C3=O)n2)cc1 | selectivity ratio [7]: > 30; Activity [13]: Non-toxic
20 | – | – | 512 | – | – | CC1=NN(c2nc(-c3ccc(O)c(O)c3)cs2)C(=O)/C1=N/Nc1ccc(S(=O)(=O)O)cc1 | –
21 | 19.7 | 26.1 | 91.9 | – | – | CC1=NN(c2nc(-c3ccc(C(F)(F)F)cc3)cs2)C(=O)/C1=N\Nc1cc(S(=O)(=O)O)cc2cc(S(=O)(=O)O)cc(S(=O)(=O)O)c12 | –
22 | – | – | 126 | – | – | CC1=NN(c2nc(-c3ccc(C)cc3)cs2)C(=O)/C1=N\Nc1ccc(S(=O)(=O)O)cc1 | –
23 | 8.1 | 22.1 | 53.8 | 9.2 | 7 | COc1ccc(-c2csc(N3N=C(C)/C(=N/Nc4ccc5c(S(=O)(=O)O)cc(S(=O)(=O)O)cc5c4)C3=O)n2)cc1 | selectivity ratio [7]: > 30; Activity [13]: Non-toxic
24 | 28.9 | 30.8 | 80.6 | – | – | O=C1/C(=N\Nc2cc(S(=O)(=O)O)cc3cc(S(=O)(=O)O)cc(S(=O)(=O)O)c23)C(c2ccccc2)=NN1c1nc(-c2ccc(C(F)(F)F)cc2)cs1 | –
25 | – | – | 432 | – | – | CC1=NN(c2nc(-c3cccc(Cl)c3)cs2)C(=O)/C1=N/Nc1ccc(S(=O)(=O)O)cc1 | –
26 | 29.3 | 35.5 | 148 | – | – | O=C1/C(=N\Nc2cc(S(=O)(=O)O)cc3cc(S(=O)(=O)O)cc(S(=O)(=O)O)c23)C(c2ccccc2)=NN1c1nc(-c2ccccc2)cs1 | –
27 | 80 | – | 298 | – | 104 | COc1ccc(-c2csc(N3N=C(C(F)(F)F)/C(=N/Nc4ccc5c(S(=O)(=O)O)cc(S(=O)(=O)O)cc5c4)C3=O)n2)cc1 | IC50 [15]: Not Active; IC50 [16]: Not Active
28 | 2.5 | 9.9 | 30.7 | 2.9 | 3.6 | COc1ccc(OC)c(-c2csc(N3N=C(c4ccccc4)/C(=N/Nc4ccc5c(S(=O)(=O)O)cc(S(=O)(=O)O)cc5c4)C3=O)n2)c1 | selectivity ratio [7]: 16; Activity [13]: Non-toxic
